Format in all cases: functional
In experiment [1] the test system is Escherichia coli. As to the kind of experiment: Antimicrobial activity against Escherichia coli JM83 harboring pACYC184-ATEM by serial dilution method. The essentials: (§1)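 Broth serial dilution in LB medium, microtitre format; inoculum 5 x 10^5 CFU/ml; incubated with antibiotic overnight at 37°C; MIC read after overnight growth.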
Experiment [2] concerns Escherichia coli. As to the kind of experiment: Antimicrobial activity against Escherichia coli JM83 harboring pACYC184-TEM by serial dilution method. The essentials:
as §1

Experiment [3] deals with Escherichia coli. As to the kind of experiment: Antimicrobial activity against Escherichia coli JM83 by serial dilution method. The essentials: as §1

≈ marks a conversion by molar mass, not a printed value.

Five molecules from ChEMBL document CHEMBL1155144, “Cytoplasmic-membrane anchoring of a class A beta-lactamase and its capacity in manifesting antibiotic resistance” (2007) can be followed below.

As to `CC1(C)S[C@@H]2[C@H](NC(=O)[C@H](N)c3ccccc3)C(=O)N2[C@H]1C(=O)O` [AMPICILLIN], the MIC (in general, the least concentration at which growth counts as inhibited) in the experiment on Escherichia coli [1] was determined as 4000 µg/mL (≈ 11400 µM); in the experiment on Escherichia coli [2] it was 4000 µg/mL (≈ 11400 µM); against Escherichia coli [3], 4 µg/mL (≈ 11.4 µM).

Regarding `CC(C)(O/N=C(\C(=O)N[C@@H]1C(=O)N2C(C(=O)[O-])=C(C[n+]3ccccc3)CS[C@H]12)c1csc(N)n1)C(=O)O` [CEFTAZIDIME], the MIC against Escherichia coli [1], in the experiment with Escherichia coli [2] and against Escherichia coli [3] was 0.3 µg/mL (≈ 0.549 µM) in each case.

Consider `O=C(Cc1cccs1)N[C@@H]1C(=O)N2C(C(=O)[O-])=C(C[n+]3ccccc3)CS[C@H]12` [CEPHALORIDINE], for which the figures for the MIC with Escherichia coli [1], with Escherichia coli [2] and against Escherichia coli [3] were 32 µg/mL (≈ 77 µM), 32 µg/mL (≈ 77 µM) and 2 µg/mL (≈ 4.81 µM), respectively.

As for `CC(=O)OCC1=C(C(=O)O)N2C(=O)[C@@H](NC(=O)Cc3cccs3)[C@H]2SC1` [CEPHALOTHIN], the MIC came out at 64 µg/mL (≈ 161 µM) with Escherichia coli [1], 64 µg/mL (≈ 161 µM) in the experiment on Escherichia coli [2] and 4 µg/mL (≈ 10.1 µM) in the experiment on Escherichia coli [3].

As for `Cc1onc(-c2ccccc2)c1C(=O)N[C@@H]1C(=O)N2[C@@H]1SC(C)(C)[C@@H]2C(=O)O` [OXACILLIN], the MIC is 8000 µg/mL (≈ 19900 µM) in the experiment with Escherichia coli [1], 64 µg/mL (≈ 159 µM) in the experiment with Escherichia coli [2] and 2 µg/mL (≈ 4.98 µM) in the experiment with Escherichia coli [3].
